The apparent Kd is a dissociation constant that holds for the conditions of the assay.

Experimental findings from the EternaBench riboswitch data are described below.

The series concerns MS2 coat protein. Nature of the series: apparent Kd, MS2 coat protein; higher = weaker binding; RNA-MaP array. The gist of the method: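 Apparent Kd is the median of per-cluster binding-curve fits for designed RNAs transcribed from sequenced DNA templates on an Illumina sequencing chip. The RNAs were incubated at room temperature with fluorescently labeled MS2 coat protein at 1.5 nM to 3 μM, with or without input ligand, and designs measured on fewer than 10 clusters were excluded.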

Where [1] appears, read: designed as: OFF switch for flavin mononucleotide, no ligand.
Setting [2] is: ligand present: flavin mononucleotide, designed as: OFF switch for flavin mononucleotide.
[3] abbreviates: designed as: ON switch for tryptophan, no ligand.
Setting [4] is: ligand present: tryptophan, designed as: ON switch for tryptophan.
The mark [5] stands for this setting: designed as: ON switch for flavin mononucleotide, no ligand.
The mark [6] stands for this setting: ligand present: flavin mononucleotide, designed as: ON switch for flavin mononucleotide.
Setting [7] is: designed as: ON switch for theophylline, no ligand.
Where [8] appears, read: ligand present: theophylline, designed as: ON switch for theophylline.

On to “UCGGUAUAUACAGGAUAUGGUCAAUACAUGAGGAUCACCCAUGUUAGAGCGGCAAAUAGGAUCUUCCAGAAGGGUACUUGCUUA”, for which the “apparent Kd” value reads like this: under setting [1], 14.8 nM; under setting [2], 11.5 nM. Take “CACUACAUGAGGAUCACCCAUGUCUUCCGACGAGGACCGGUACGGCCGCCACUCGAACCUCCAACUAAUACCUCAACCGUCUGAU”: the “apparent Kd” value under setting [3] stood at 80.5 nM and the “apparent Kd” value under setting [4] stood at 54.6 nM.

Regarding “GAGAGAUAAGGAUAUCCACAACGGGACAUGAGGAUCACCCAUGUACCCUCAUUCCUCGCAGGAGAAGGUAUCAUGU”, the “apparent Kd” value is, setting by setting: under setting [1], 22.4 nM; under setting [2], 44.3 nM.

Regarding “GGAAUGUGAGGAUAUAGGUGACCAAUACAAAACACAAAGAUCUAGAAGGCACAUGAGGAUCACCCAUGUAUACG”, the “apparent Kd” value turned out to be 19.9 nM under setting [1] and 17.9 nM under setting [2]. In the case of “CAAUAUUUCCAGAAGGGCAAGCUAACACCAACUGCAGGAUAUGGUUUCAUACAACAUGAGGAUCACCCAUGUGGCACAGGUUCC”, the “apparent Kd” value under setting [5] worked out at 18.6 nM and the “apparent Kd” value under setting [6] was determined as 17.2 nM. As for “AAGCGACGUGACGCCUACAUGAGGAUCACCCAUGUAUGAAACAGAAGGUCCCGGAACCUUUACCGGAAGGAUAUGUAUCGUGCU”, the “apparent Kd” value reads like this: under setting [1], 9.18 nM; under setting [2], 7.78 nM. With “AGAGUUAUUGAGAAGGAAACAUUGACAUGAGGAUCACCCAUGUACUUGGCUAAGGAGCCGAGUGUUUAGGAUAUCAUUCAGAUA”, the “apparent Kd” value amounted to 25.6 nM under setting [5] and 9.33 nM under setting [6]. As to “UUGGUCCACAGACAUGAGGAUCACCCAUGUAGUAGUUGAAUGAGAAGGGCACUGGCUUGUCAGGUGCAGGAUAUCAGUCUAUGU”, the “apparent Kd” value is 118 nM under setting [1] and 106 nM under setting [2]. In the same order, the values of “UCUUGAGGCUAGGAUAUCAUACAUAAAAGCAACUGAGAAGGAGCCACAUGAGGAUCACCCAUGUAUCCGUUAUG” are 16.5 nM and 71.6 nM. As for “CUCUCGCAAGGAUAUACACAGUGGAAUAUCAUAAGGUGAACACAUGAGGAUCACCCAUGUAGAAGGUGCAUAAG”, under setting [2], the “apparent Kd” value was 38.5 nM. For “UCGUGCAGAUAGGAUAUAUAGUCACUGUCGUCUAUAGAAGGAUCUACAUGAGGAUCACCCAUGUAAUGUGAGUC”, the “apparent Kd” value by setting is: under setting [1], 132 nM; under setting [2], 30.6 nM. “ACUAGCAUAGGAUAUCACCACAGGUACAUGAGGAUCACCCAUGUGAGACUAGCUAGCUGCUGAGAAGGAUGAAAGG”: the “apparent Kd” value by setting is: under setting [1], 27.9 nM; under setting [2], 23.6 nM.

Take “AAUAAGAGCUCGGAUACCAGCGAAAACAGGCACAUGAGGAUCACCCAUGUUAACGCACUGCGCCCUUGGCAGCCGCACGUGUGUC”: the “apparent Kd” value under setting [7] is 25.1 nM and the “apparent Kd” value under setting [8] worked out at 12 nM. On to “GGCGUCCAAUUGCAGGAUAUCGGCCGAACAACAUGAGGAUCACCCAUGUCUUGCCACAAUCAUGCCGAGAAGGGCAGAAGAACGUG”, for which the “apparent Kd” value under setting [5] was 21 nM and the “apparent Kd” value under setting [6] was 10.1 nM.

Take “CUGAAAGUAGAGGAUAUGUGAAUAGCAGCGAUGACAGAAGGCUACACAUGAGGAUCACCCAUGUAAUCCCGUGC”: the “apparent Kd” value worked out at 20.4 nM under setting [1] and 28.1 nM under setting [2].

In the case of “GCUUGCUCAGAGGAUAUAGUUUCAACCACUCUACUAGAAGGCUGUACAUGAGGAUCACCCAUGUCCUUAAUCUC”, the “apparent Kd” value by setting is: under setting [1], 22.6 nM; under setting [2], 23.7 nM. In the same order, the values of “UCUUCCCGCUUAGGAUAUCUUGCUAAUUUGUGUAGAGAAGGAAGUGUAAACAUGAGGAUCACCCAUGUGGCCUCCAGAUAAAGC” are 12.1 nM and 14.9 nM.

For the sequence “GGAUUUGAUCCAGGAUAUUAACAAUCCUCAGAUCAAAAUACAUGAGGAUCACCCAUGUACUCAAAUAAGAAGGGGAUGGCGGCC”, the “apparent Kd” value stood at 25.7 nM under setting [1] and 20.5 nM under setting [2]. In the same order, the values of “AGGAACGAAGGAUAUGAUGAAUAGUACAUGAGGAUCACCCAUGUGGCCACCUUAGACAUCUCAGAAGGACGAUACU” are 33.6 nM and 25.1 nM. Regarding “AAAUACAUGAGGAUCACCCAUGUCAAUAAUCGAGGACCGGUACGGCCGCCACUCGAUCGGCCAAGAAAAUGAAAGAUGAUCUCUA”, the “apparent Kd” value by setting is: under setting [3], 26.9 nM; under setting [4], 30.7 nM.

For the sequence “UUGUGUUCUUAGGAUAUACAACUUACCAUCAGAGUAGAAGGAAGGACAUGAGGAUCACCCAUGUGGGCUAGCAG”, the “apparent Kd” value reads like this: under setting [1], 154 nM; under setting [2], 21.7 nM. For the sequence “GAACAUGAGGAUCACCCAUGUAGACGCAGGCUAAUAGAAUCGAGAAGGGCUAUAUGGGAACGCCAGCAGGAUAUCGGAGGUCAA”, the “apparent Kd” value is, setting by setting: under setting [5], 84 nM; under setting [6], 49.1 nM.

As for “GGUUUACAUGAGGAUCACCCAUGUCCUGACAUGAGUUAGAAACAGGAUAUGGCGCAAGAAAAUGUCCAGAAGGGUUCAUAGCAA”, the “apparent Kd” value by setting is: under setting [5], 238 nM; under setting [6], 70.2 nM.

On to “UGCAGAGAUUGAGGAUAUGUAGUCGAACAUGAGGAUCACCCAUGUUUGGUCCUUCUACACACGGCACAGAAGGCAAGAAAGAGC”, for which the “apparent Kd” value under setting [1] was found to be 15.1 nM and the “apparent Kd” value under setting [2] amounted to 24.3 nM.

In the case of “UAGAAUACAGGAUAUACAGCGAGAAAUCAUAUAAUAUACACACAUGAGGAUCACCCAUGUAGAAGGGAAUAAGG”, the “apparent Kd” value by setting is: under setting [1], 24.9 nM; under setting [2], 24 nM. Take “UGGUCGCAGUGAGGAUAUCCAGUCUAGGCACACGGAGAAGGCACGCGACAUGAGGAUCACCCAUGUAGACGAUAUGCUCCAGGU”: the “apparent Kd” value runs as follows: under setting [1], 22.1 nM; under setting [2], 31.3 nM. For the sequence “UGUGGAACGGAAGGAUAUGGUCACCGAUGGUCUCCAGAAGGUCCGGGUGACCGAACAAUACAUGAGGAUCACCCAUGUAGCAAA”, the “apparent Kd” value worked out at 7 nM under setting [1] and 6.84 nM under setting [2]. Regarding “UUAGUGGAACGGAAGGAUAUGAGCCACCCUACAUGAGGAUCACCCAUGUGAGCGUUGGCAGCGCAUCAGAAGGUCCUCCUACGAGU”, the “apparent Kd” value under setting [5] was 6.63 nM and the “apparent Kd” value under setting [6] amounted to 5.9 nM. With “AAUGGGUGAGAUCGUUUCAACAUGAGGAUCACCCAUGUUGACAGAAGGAGGUCUAAAUAGCUACCCUAGGAUAUGUCCAUGCGA”, the “apparent Kd” value is, setting by setting: under setting [1], 19.9 nM; under setting [2], 31.9 nM. With “CGUUCAGUCCAGCGGUUACAUGAGGAUCACCCAUGUUUAGAGAGAAGGGUUGGCACCAGGAUGUAACAGGAUAUCUCGCUUACG”, the “apparent Kd” value under setting [5] amounted to 171 nM and the “apparent Kd” value under setting [6] came out at 71.5 nM.

Take “AAGACGAAGAAGAAGGGCAUACAUGAGGAUCACCCAUGUGAAAAUGUGCUGAAAGAACAUAAAUUGCAGGAUAUUCACACAAGU”: the “apparent Kd” value runs as follows: under setting [5], 11.2 nM; under setting [6], 6.42 nM. Regarding “GUUGGACAUGAGGAUCACCCAUGUGAAUUGUUUUCCACGUACUAGGAUAUCGCGGGACAAACCAUCGAGAAGGAGUCGACCUAA”, the “apparent Kd” value is, setting by setting: under setting [1], 14.4 nM; under setting [2], 12.2 nM. For “UAUCUUGAUAGAGGAUAUGAUAUUAAAGAAUAAUCAGAAGGCUAGUCAGAUCUUCUACAUGAGGAUCACCCAUGUUCGCGAACC” the same measures were 211 nM and 208 nM.

Regarding “GUCGGCUCAGUGUAGGAUAUGUCAAAGGUCACAUGAGGAUCACCCAUGUCUCGACGCAAAUUAGGACAGAAGGACAGCCAAAGCAU”, the “apparent Kd” value came to 7.57 nM under setting [5] and 4.97 nM under setting [6]. Regarding “CCGCUUGCAGGAUAUACAUGAGGAUCACCCAUGUUAAGAGAACAGUAACAAAGCAUUUGUAGAAGGGCAAUACG”, the “apparent Kd” value is, setting by setting: under setting [1], 9.81 nM; under setting [2], 9.19 nM.

For the sequence “AAGCUCUCAGGAUAUACAUGAGGAUCACCCAUGUGGUCGUAUUUAAAGUGGAGCAGCAGUAGAAGGGAGGCGAC”, the “apparent Kd” value is, setting by setting: under setting [1], 24.5 nM; under setting [2], 20.4 nM.

Turning to “AUACCAUCCCAAGGAUAUGUUACCUAGACAUGAGGAUCACCCAUGUGAGAUUAGAGCUGUCGCGUACAGAAGGUGGUGAUGACA”, the “apparent Kd” value came out at 25.3 nM under setting [1] and 28.1 nM under setting [2]. In the same order, the values of “CGGGUGUAGACAGGAUAUGCAAAUAAAGGUGAAGCAGAAGGGUCACAUGAGGAUCACCCAUGUCACUAAAUUGGCGGUAUAAGA” are 39 nM and 159 nM. For “CAAUGACCCAAGGAUAUCUGCAGACGCGAGCCCAGAGAAGGUGGGACAUGAGGAUCACCCAUGUUCUCGUGUGA” the same measures were 37 nM and 73.1 nM.

“GAUCCACAUGAGGAUCACCCAUGUGAGGAUACCAGUACCAGAUCCUACCCUUGGCAGCCUAACCUUCAUUCAACACGAAUAAGAA”: the “apparent Kd” value reads like this: under setting [7], 12.4 nM; under setting [8], 14.3 nM.

As to “AUAUGUUGAGGAUAUACAUGAGGAUCACCCAUGUAAUAUGAACGGAAUGAUUUAAGGAGUAGAAGGCAACACCA”, the “apparent Kd” value under setting [1] is 12.8 nM and the “apparent Kd” value under setting [2] is 24.4 nM. Consider “CCCUCCAGAACGGCCGCCACUAAAGGGUUGUGUGCGACUCCGGAACAUGAGGAUCACCCAUGUCUUAGGACCGGGUUCCCUUCUA”, for which the “apparent Kd” value under setting [3] came out at 62 nM and the “apparent Kd” value under setting [4] was 56.5 nM. Regarding “ACAUGAGGAUCACCCAUGUCUCGGGUGCCGGUUUUUACCUAGAGAAGGUGCGCAACGCUGUCACGCAAGGAUAUCUCACGAACA”, the “apparent Kd” value reads like this: under setting [1], 231 nM; under setting [2], 184 nM. As to “GGAAGGACAGUUGAUACCAGUUUCAAAGGCGGUAAUCACUACAUGAGGAUCACCCAUGUCAACCCUUGGCAGCAAUAGACCGUGG”, the “apparent Kd” value is, setting by setting: (designed as: OFF switch for theophylline, no ligand) 18.8 nM; (ligand present: theophylline, designed as: OFF switch for theophylline) 24 nM.

As to “AUGAUGUAAGGAUAUUGCGCGAUGUUUACCAUUGGUCUGCACAAGAAGGUACAUGAGGAUCACCCAUGUGGGCC”, the “apparent Kd” value under setting [1] stood at 27.9 nM and the “apparent Kd” value under setting [2] was 39.9 nM. For “CAGUGAAGAGGAUAUACAUGAGGAUCACCCAUGUACCGUGGUCCAUAUCAUAAUUCGAGUAGAAGGCUUAACCA” the same measures were 114 nM and 108 nM. As to “GGUACUCUGUACUAACAUGAGGAUCACCCAUGUAGGCAAACUCAGGAUAUAUUGAACACACCUAGAUAGAAGGGAGUUCGUGAU”, the “apparent Kd” value under setting [5] came out at 11.2 nM and the “apparent Kd” value under setting [6] was determined as 9.66 nM. For the sequence “GCAAAUGCUGAGAAGGUGAUGAAUAACUCCUCGAUGUAACUUGACAUGAGGAUCACCCAUGUCAUCAAGGAUAUCAAAGUGAAC”, the “apparent Kd” value under setting [1] was found to be 9.54 nM and the “apparent Kd” value under setting [2] stood at 16.2 nM.
